Data reported in ChEMBL document CHEMBL2440088, “A synthetic compound, 4-acetyl-3-methyl-6-(3,4,5-trimethoxyphenyl)pyrano[3,4-c]pyran-1,8-dione, ameliorates ovalbumin-induced asthma” (Bioorg Med Chem, 2013).
The source made the active and inactive calls. The rule behind the calls is not given here.

Legend:
Mus musculus [1] = assay: Antiinflammatory activity in ovalbumin-sensitized Balb/c mouse asthma model model assessed as reduction of goblet cell hyperplasia in lungs at 10 mg/kg, ip by PAS staining; type: functional, organism-based; design: dose 10 mg/kg
Procedure, shortened: (§1)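 Male Balb/c mice, 6 weeks old and 20-25 g, n = 6 per group, were sensitized ip on days 0 and 14 with 100 μg OVA precipitated with 20 mg aluminum hydroxide in 200 μl PBS. They were challenged intranasally with 1% OVA in 50 μl PBS on days 15, 17, 19, 21, 23 and 25, and sacrificed on day 27.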

Mus musculus [2] = assay: Antiinflammatory activity in ovalbumin-sensitized Balb/c mouse asthma model model assessed as reduction of airway smooth muscle thickness in lungs at 10 mg/kg, ip by IHC staining; type: functional, organism-based; design: dose 10 mg/kg; details: Muscle tissue; procedure, shortened: as §1
Mus musculus [3] = assay: Antiinflammatory activity in ovalbumin-sensitized Balb/c mouse asthma model model assessed as reduction of eosinophils, neutrophils, lymphocytes, and macrophages level in BAL fluid at 10 mg/kg, ip; type: functional, organism-based; design: dose 10 mg/kg; procedure, shortened: as §1
Mus musculus [4] = assay: Antiinflammatory activity in ovalbumin-sensitized Balb/c mouse asthma model model assessed as reduction in methacholine-induced airway hyperresponsiveness at 10 mg/kg, ip; type: functional, organism-based; design: dose 10 mg/kg
Procedure, shortened: (§2)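 AHR was read in OVA-sensitized/challenged Balb/c mice (n = 6 per group) 24 h after the final allergen challenge, by barometric whole-body plethysmography. A 3 min baseline came first, then inhalation of methacholine at 50 or 100 mg ml⁻¹, with the read-out as enhanced pause (Penh).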

A549 [5] = assay: Inhibition of TNFalpha/IL4/IL1-beta-induced CCL11 secretion in human A549 cells at 5 uM treated 1 hr before TNFalpha/IL4/IL1-beta stimulation measured after 24 hrs by ELISA; type: functional
Procedure, shortened: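 Confluent A549 cells were held in serum-free RPMI for 24 h, pretreated 1 h with 0-50 μM, then stimulated with IL-1β (10 ng ml⁻¹), TNF-α (100 ng ml⁻¹) and IL-4 (100 ng ml⁻¹) for 24 h. Eotaxin in the supernatant was measured by ELISA; three independent experiments were run.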

Mus musculus [6] = assay: Antiinflammatory activity in ovalbumin-sensitized Balb/c mouse asthma model model assessed as reduction of eosinophils infiltration in lungs at 10 mg/kg, ip by hematoxylin and eosin staining; type: functional, organism-based; design: dose 10 mg/kg; procedure, shortened: as §1
[7] = target: T1, Signal transducer and activator of transcription 6 (Homo sapiens) (UniProt P42226); assay: Inhibition of TNFalpha/IL4/IL1-beta-induced STAT6 phosphorylation in human A549 cells at 50 uM after 15 mins by Western blotting analysis; type: cell-based; details: in the assay text read “after 1 hr” for “after 15 mins”
T1 sequence (whole entry): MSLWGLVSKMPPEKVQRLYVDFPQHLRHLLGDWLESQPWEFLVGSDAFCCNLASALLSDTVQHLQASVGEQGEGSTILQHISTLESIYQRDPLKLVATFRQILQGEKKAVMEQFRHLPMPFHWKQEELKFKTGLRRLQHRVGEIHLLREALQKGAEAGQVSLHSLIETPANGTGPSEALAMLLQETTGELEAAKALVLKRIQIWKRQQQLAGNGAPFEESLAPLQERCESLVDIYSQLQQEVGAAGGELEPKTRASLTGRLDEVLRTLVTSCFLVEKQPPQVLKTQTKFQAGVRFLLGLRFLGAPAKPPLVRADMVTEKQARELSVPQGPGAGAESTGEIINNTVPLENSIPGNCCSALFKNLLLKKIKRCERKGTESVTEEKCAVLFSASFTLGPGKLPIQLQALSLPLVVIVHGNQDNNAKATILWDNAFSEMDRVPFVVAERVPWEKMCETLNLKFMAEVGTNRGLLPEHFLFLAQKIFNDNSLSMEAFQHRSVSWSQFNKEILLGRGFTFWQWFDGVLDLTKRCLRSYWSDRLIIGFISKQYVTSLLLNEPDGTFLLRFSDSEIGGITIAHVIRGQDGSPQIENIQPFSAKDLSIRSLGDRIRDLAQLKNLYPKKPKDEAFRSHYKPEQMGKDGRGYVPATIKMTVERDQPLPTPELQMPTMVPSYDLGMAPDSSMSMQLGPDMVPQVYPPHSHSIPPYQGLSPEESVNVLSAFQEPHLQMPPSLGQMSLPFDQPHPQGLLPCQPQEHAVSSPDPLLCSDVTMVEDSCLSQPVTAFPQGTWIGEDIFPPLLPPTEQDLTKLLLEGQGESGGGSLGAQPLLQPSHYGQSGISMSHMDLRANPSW
Procedure, shortened: (§3)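 Nuclear extracts were western blotted for p65 or phospho-STAT6, with bands normalized to PCNA by densitometry over three experiments.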

Mus musculus [8] = assay: Antiinflammatory activity in ovalbumin-sensitized Balb/c mouse asthma model model assessed as reduction in IgE level in serum at 10 mg/kg, ip after 48 hrs of last dose by ELISA; type: functional, organism-based; design: dose 10 mg/kg; procedure, shortened: as §1
[9] = target: Transcription factor p65 (Homo sapiens) (UniProt Q04206); assay: Inhibition of TNFalpha/IL4/IL1-beta-induced NFkappaB p65 nuclear translocation in human A549 cells at 50 uM after 15 mins by Western blotting analysis; type: cell-based; details: in the assay text read “after 1 hr” for “after 15 mins”; procedure, shortened: as §3
Chain of Transcription factor p65 (Homo sapiens) (Q04206 whole entry): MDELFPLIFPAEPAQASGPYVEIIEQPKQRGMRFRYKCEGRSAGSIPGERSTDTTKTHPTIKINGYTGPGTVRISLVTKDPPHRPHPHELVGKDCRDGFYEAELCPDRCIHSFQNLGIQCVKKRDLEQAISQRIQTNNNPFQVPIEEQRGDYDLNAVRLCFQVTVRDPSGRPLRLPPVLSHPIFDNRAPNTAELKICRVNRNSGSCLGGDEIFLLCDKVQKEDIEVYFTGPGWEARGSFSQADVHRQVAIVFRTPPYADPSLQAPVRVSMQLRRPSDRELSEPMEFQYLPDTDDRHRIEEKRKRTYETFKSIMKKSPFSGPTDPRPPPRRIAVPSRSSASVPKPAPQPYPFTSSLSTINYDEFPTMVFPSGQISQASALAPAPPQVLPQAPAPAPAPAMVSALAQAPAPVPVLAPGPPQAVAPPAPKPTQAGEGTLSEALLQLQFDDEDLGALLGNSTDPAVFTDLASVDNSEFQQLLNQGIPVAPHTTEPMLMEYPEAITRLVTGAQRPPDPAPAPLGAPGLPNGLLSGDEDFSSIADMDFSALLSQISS

A549 [10] = assay: Cytotoxicity against human A549 cells assessed as cell viability at 50 uM after 24 hrs by MTS assay; type: cell-based; details: a549, 24 h
Procedure, shortened: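 A549 cells were seeded at 2×10⁴ cells per well and grown 24 h at 37 °C, then exposed to 0, 5, 10 or 50 μM for 24 h. MTS reagent was added for a further 4 h and absorbance read at 490 nm; assays were run in triplicate.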

Mus musculus [11] = assay: Antiinflammatory activity in ovalbumin-sensitized Balb/c mouse asthma model model assessed as reduction of eosinophils, neutrophils, lymphocytes, and macrophages level in BAL fluid at 1 mg/kg, po; type: functional, organism-based; design: dose 1 mg/kg; procedure, shortened: as §1
Mus musculus [12] = assay: Antiinflammatory activity in ovalbumin-sensitized Balb/c mouse asthma model model assessed as reduction in methacholine-induced airway hyperresponsiveness at 1 mg/kg, po; type: functional, organism-based; design: dose 1 mg/kg; procedure, shortened: as §2
Mus musculus [13] = assay: Antiinflammatory activity in ovalbumin-sensitized Balb/c mouse asthma model model assessed as reduction of goblet cell hyperplasia in lungs at 1 mg/kg, po by PAS staining; type: functional, organism-based; design: dose 1 mg/kg; procedure, shortened: as §1

Row | inhibition [7] | inhibition [9] | Structure (SMILES) | Activity (Mus musculus [1]) | Activity (Mus musculus [2]) | Activity (Mus musculus [3]) | Activity (Mus musculus [4]) | inhibition at 5 µM (A549 [5]) | Activity (Mus musculus [6]) | Activity (Mus musculus [8]) | Activity (A549 [10]) | Activity (Mus musculus [11]) | Activity (Mus musculus [12]) | Activity (Mus musculus [13])
1 | Active | inactive | COc1cc(-c2cc3c(C(C)=O)c(C)oc(=O)c3c(=O)o2)cc(OC)c1OC | Active | Active | Active | Active | 75% | Active | Active | Non-toxic | – | – | –
2 | – | – | C[C@@H]1C[C@H]2[C@@H]3CCC4=CC(=O)C=C[C@]4(C)[C@@]3(F)[C@@H](O)C[C@]2(C)[C@@]1(O)C(=O)CO | – | – | – | – | – | – | – | – | Active | Active | Active
